# Hits are enriched below; roughly 5.9% of the tested compounds scored in any of these assays.
# Pyk2 oligo antag = antagonists of Pyk2 self-association, primary screen, Q293 cells, FERM NanoBiT luminescence, HTS; Protein-tyrosine kinase 2-beta (Homo sapiens), Q14289; z-score (the deposit names both 25 µM and 10 µM); hits give low values; hit rate 0.83% among 99,000; AID 1347419, 2020;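 active = Z-score of -3 or lower, scaled per plate to the spread of control and sample wells; inactive = z-score above -3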;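 also: negative z-score means lost luminescence so less FERM oligomerization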
# Target sequence (Q14289 whole entry, looked up): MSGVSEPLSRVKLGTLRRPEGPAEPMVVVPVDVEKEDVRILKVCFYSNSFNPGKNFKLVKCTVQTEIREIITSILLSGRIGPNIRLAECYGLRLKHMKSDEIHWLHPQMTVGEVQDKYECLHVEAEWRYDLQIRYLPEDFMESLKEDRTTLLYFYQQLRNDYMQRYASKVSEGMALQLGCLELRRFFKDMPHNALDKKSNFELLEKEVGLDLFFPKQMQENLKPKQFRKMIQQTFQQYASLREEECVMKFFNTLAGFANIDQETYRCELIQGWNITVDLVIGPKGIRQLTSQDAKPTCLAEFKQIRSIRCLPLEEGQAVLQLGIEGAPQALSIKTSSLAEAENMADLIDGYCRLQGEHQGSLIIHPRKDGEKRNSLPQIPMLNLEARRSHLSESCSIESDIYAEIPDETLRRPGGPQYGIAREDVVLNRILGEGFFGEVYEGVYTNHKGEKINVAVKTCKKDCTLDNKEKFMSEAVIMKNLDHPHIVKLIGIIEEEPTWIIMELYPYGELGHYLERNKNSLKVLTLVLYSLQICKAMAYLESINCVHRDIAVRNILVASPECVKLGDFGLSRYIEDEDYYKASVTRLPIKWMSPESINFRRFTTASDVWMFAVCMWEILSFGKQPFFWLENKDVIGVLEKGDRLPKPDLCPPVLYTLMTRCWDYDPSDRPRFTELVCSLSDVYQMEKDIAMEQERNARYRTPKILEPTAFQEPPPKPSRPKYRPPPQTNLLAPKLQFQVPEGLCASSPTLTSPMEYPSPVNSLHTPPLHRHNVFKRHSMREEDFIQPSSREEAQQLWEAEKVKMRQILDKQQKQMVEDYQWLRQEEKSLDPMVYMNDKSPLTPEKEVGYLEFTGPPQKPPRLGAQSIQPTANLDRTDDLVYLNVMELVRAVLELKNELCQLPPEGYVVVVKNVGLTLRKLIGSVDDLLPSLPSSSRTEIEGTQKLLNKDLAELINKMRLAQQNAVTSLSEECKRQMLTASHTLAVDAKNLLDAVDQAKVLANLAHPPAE
# Jurkat viability = cytotoxicity toward Jurkat T cells, primary screen, cytotoxicity control, cell-based, Jurkat E6.1, 60K MLSMR library. Jurkat E6.1 viability, ATP luminescence, 48 h. inhibition, % at 4 µM. hit rate 1.2% among 56,000;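 active = inhibition above the mean inhibition of all tested compounds plus 3 SD, cut at about 28% in these data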
# HUVEC inhibit = inhibitors of HUVEC proliferation, primary screen, cell-based, 384-well; viability, % at 10 µM (by protocol); CellTiter-Glo luminescence, 72 h; hits give low values; AID 648, 2007; hit rate 1.1% among 86,000;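 active = viability at or below 30%; inactive = viability above 30%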
# Lung fibro prol = antiproliferative effect on LL 47 fibroblasts – human, LL 47 cells, CellTiter-Glo luminescence, primary screen | LL 47 human lung fibroblast viability, ATP luminescence; hits give low values | viability, % at 10 µM | hit rate 1.1% among 85,000;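 active = viability at or below 50% in the single dose screen; inactive = viability above 50%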;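 also: compound exposure lasted 72 h before the ATP readout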
#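 Assay system: human lung fibroblast line LL 47, low passage. Input: 1,150 fibroblasts seeded per well. Times: overnight cell rest, 72 h compound treatment at 37 °C. Evaluation: % viability of median cell-only signal. Technique: luminescent ATP detection, CellTiter-Glo. Control set: cell-only wells, no compound.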
# MT1-MMP txn act = MT1-MMP promoter reporter activation – cell-based, luciferase luminescence, primary screen | HT1080 MT1-MMP promoter luciferase reporter, overnight; hits give high values | hit rate 0.16% among 86,000 | activation factor at 10 µM;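 active = activation factor of at least 2 for MT1-MMP transcription at 10 µM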
# H69AR inhibit = proliferation blockers of H69AR lung cancer cells, primary screen, cell-based, human, 86K library; viability, % at 10 µM; H69AR lung tumor viability, ATP luminescence, 72 h; hits give low values; hit rate 6% among 85,000;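 active = viability at or below 40%; inactive = viability above 40%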;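 also: multidrug resistant small cell line overexpressing MRP-1 efflux transporter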
# A number is an active result; - = inactive; . = no result given.
SMILES,Pyk2 oligo antag,Jurkat viability,HUVEC inhibit,Lung fibro prol,MT1-MMP txn act,H69AR inhibit
CCOC(=O)C1=C(C)N(CCCC(=O)O)C(=O)NC1C(CC)CC (centres undefined),.,.,.,.,-,.
COc1ccc(-c2nn(-c3ccccc3)cc2C(=O)O)cc1OC,-,.,-,-,-,-
CCC(C)NC(=O)c1c(N)n(/N=C/c2ccccn2)c2nc3ccccc3nc12 (centres undefined),-,-,12,-,-,11
Cc1cc(C)c(C(=O)c2ccc(C(=O)NC(C)(C)C)cc2)c(C)c1,-,.,-,-,-,-
COCCCNC(=O)CCn1c(=O)c2ccccc2n(CC(=O)Nc2ccccc2C)c1=O,-,-,-,-,-,-
COc1ccc(OC)c(C(=O)CSc2nc3c(c(=O)n(C)c(=O)n3C)n2C(C)C)c1,-,-,-,-,-,-
CC1(C)Cc2c(cnn2-c2ccccc2)-c2c1c1ccccc1n2CC(O)CBr (centres undefined),-,.,-,-,-,15.8
Cc1ccc(C)n1NC(=O)c1ccc(Cl)cc1Cl,-,-,-,-,-,-
Cc1ccc2nc(SC(C)C(=O)Nc3cccc([N+](=O)[O-])c3)[nH]c2c1 (centres undefined),-,.,.,.,.,.
CCc1c(C)nc2ncnn2c1NCCc1ccc(OC)c(OC)c1,-,-,-,-,-,-
C=CCOC(=O)CN1C(=O)c2ccccc2C1=O,-,-,-,-,-,-
C#CCOC(=O)c1ccccc1C(=O)n1nnc2ccccc21,-,-,-,-,-,38
CC1CC(C)CN(S(=O)(=O)c2ccc(C(=O)NCCCn3ccnc3)cc2)C1 (centres undefined),-,100.7,-,14.7,-,2.7
O=C1c2cccc3c(N4CCCCC4)ccc(c23)C(=O)N1CCO,-,.,.,.,.,.
CCc1nnc(NC(=O)c2c(O)c3cccc4c3n(c2=O)CC4)s1,.,-,-,-,-,1.8
COc1ccc(OC)c(C2=NOC(C(=O)Nc3cccc(C(C)=O)c3)C2)c1 (centres undefined),-,-,-,-,-,-
O=C(Nc1ccc(SC(F)F)cc1)c1cccc2nc3ccccc3nc12,-,.,26,39,-,10
CCC(=O)Nc1nonc1-c1nc2ccccc2n1Cc1ccc(Cl)c(Cl)c1,.,-,-,-,-,16
CCOC(=O)C(C)Sc1nc2c(cnn2-c2ccc(C)cc2)c(=O)[nH]1 (centres undefined),-,50,-,-,-,19
Cc1cccc(NC(=O)CSc2nc3ccccc3c3nc(CCc4c(C)n[nH]c4C)nn23)c1,-,.,2.0,26,-,1.1
COC(=O)c1cccc(NC(=O)NC23CC4CC(CC(C4)C2)C3)c1,-,.,.,.,.,.
CC(C)OC(=O)c1c2nc3ccccc3nc2n2c1[nH]c(=O)c1ccccc12,.,.,-,-,-,33
CSc1cc(-c2ccccc2)n(Cc2ccccc2Cl)c(=O)c1C#N,-,.,-,-,-,4.8
CC(=O)C1=C(C)NC(SCC(=O)c2ccccc2)=C(C#N)C1c1ccco1 (centres undefined),.,-,-,.,-,-
Cc1nn(-c2ccccc2)c(Cl)c1C(=O)N1CCN(c2ncnc3c2cnn3-c2ccccc2)CC1,-,-,2.7,-,-,34
SMILES,Pyk2 oligo antag,Jurkat viability,HUVEC inhibit,Lung fibro prol,MT1-MMP txn act,H69AR inhibit
Cc1cc(C)c2nc(-c3ccccn3)cc(C(=O)Nc3cc(C)on3)c2c1,-,-,-,-,-,34
CCCOc1c(Br)cc(/C=N/O)cc1OC,-,.,-,-,-,30
Oc1ccc(CN2CCCCC2)c2cccnc12,-,.,-,3.1,-,0.7
CCOC(=O)c1cc2c(n(-c3ccccc3)c1=O)CC(C)(C)CC2=O,-,-,-,-,-,36
Cc1ccc(-n2ncc(C(=O)N3CCc4ccccc4C3)c2NC(=O)c2ccco2)cc1C,-,-,-,-,-,25.6
COc1cccc(-c2nc(N3CCCCC3C)c3ccccc3n2)c1O (centres undefined),-,.,-,-,-,37.9
Cc1cc(Nc2nc3ccccc3nc2Cl)n(-c2ccccc2)n1,-,.,-,-,-,36
Cc1ccc(NC(=O)c2ccc(CSc3nnnn3C)cc2)cc1,-,.,.,.,.,.
C#CCOC(=O)c1ccccc1C(=O)OCC#C,-,-,-,-,-,-
CC(=O)c1cccc(NC(=O)Nc2ccc3c(c2)N(C)C(=O)CS3)c1,-3.3,.,-,-,.,24
Clc1ccc(-n2nnnc2-c2ccccc2)cc1Cl,-,-,-,-,-,-
O=C1CC(c2ccccc2)CC(O)=C1C=NCCN1CCN(C(=O)Nc2ccccc2)CC1 (centres undefined),-,-,-,-,-,-
O=C1CC(c2ccc(F)cc2)Cc2nc(NCC3CCCO3)ncc21 (centres undefined),-,.,-,-,-,-
COc1ccc(-n2nc(N)c3c(=O)oc(N(C)C)nc32)cc1,-,.,.,.,.,.
O=C(Nc1ncccc1Cl)C(Sc1ccccc1)c1ccccc1 (centres undefined),-,.,.,.,.,.
O=c1[nH]c2cc3c(cc2cc1C(c1nnnn1C1CCCC1)N1CCSCC1)OCCO3 (centres undefined),-,-,-,-,-,6.4
CC(C)(C)OC(=O)N1CCC(c2cc(=O)n3[nH]c(-c4ccc(Cl)cc4)cc3n2)CC1,.,.,-,-,.,10.9
CSCC[C@H](Nc1ncnc2sc(C)c(C)c12)C(=O)O,-,.,-,-,-,-
CCOC(=O)c1ccc(N2C(=O)c3n[nH]c(C)c3C2c2ccc(OC)cc2OC)cc1 (centres undefined),-3.2,-,-,-,-,-
COc1cc(C(=O)Nc2ccc(NC(=O)C(C)C)nc2)cc(OC)c1OC,-,-,-,-,-,-
Cc1ccc(-c2nc(SCC(=O)NCCN3C(=O)CSC3=O)[nH]c2-c2ccc(C)cc2)cc1,.,.,-,-,-,-
CCC(C)NC(=O)c1c(N)n(/N=C/c2cccnc2)c2nc3ccccc3nc12 (centres undefined),-,-,3.4,-,-,-
CC(=O)Nc1nc2ccccc2n1CCN1CCOCC1,-,-,.,.,-,.
C=CCOc1ccc(C2OC34CCCCC3C(C#N)(C#N)C2(C#N)C(=N)O4)cc1 (centres undefined),-,.,-,-,-,13

# High-throughput results as filed in PubChem.
